Laboratory results as given in ChEMBL document CHEMBL4699653, “Hydroxamate-Based Selective Macrophage Elastase (MMP-12) Inhibitors and Radiotracers for Molecular Imaging” (J Med Chem, 2020).
Active and inactive are the calls of the source. The rule behind the calls is not given here.

Assays:
[1] = target: T1, Matrilysin (Homo sapiens, UniProt P09237); assay: Inhibition of human recombinant MMP7 using Mca-Lys-Pro-Leu-Gly-Leu-Dpa-Ala-Arg-NH2 substrate by spectrophotometry
T1 sequence (P09237 whole entry): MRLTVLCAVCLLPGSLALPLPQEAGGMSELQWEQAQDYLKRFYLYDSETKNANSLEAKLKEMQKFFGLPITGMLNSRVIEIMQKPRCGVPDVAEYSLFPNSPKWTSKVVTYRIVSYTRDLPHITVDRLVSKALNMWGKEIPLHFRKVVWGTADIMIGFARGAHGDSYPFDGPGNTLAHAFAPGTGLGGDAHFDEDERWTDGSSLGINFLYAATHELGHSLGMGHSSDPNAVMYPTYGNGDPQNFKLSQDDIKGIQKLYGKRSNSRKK
Summary of the method: (§1)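 Fluorogenic cleavage kinetics with 0.2–0.5 nM recombinant human MMP in 50 mM Tris/HCl pH 6.8 with 10 mM CaCl2 at 25 °C. […] Fluorescence is monitored. Ki is derived by the Horovitz–Levitski method, as the mean ± SD of three experiments.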

[2] = target: Macrophage metalloelastase (Mus musculus) (UniProt P34960); assay: Inhibition of mouse recombinant MMP12 using Mca-Lys-Pro-Leu-Gly-Leu-Dpa-Ala-Arg-NH2 substrate by spectrophotometry
[3] = target: 72 kDa type IV collagenase (Homo sapiens, UniProt P08253); assay: Inhibition of human recombinant MMP2 using Mca-Lys-Pro-Leu-Gly-Leu-Dpa-Ala-Arg-NH2 substrate by spectrophotometry; summary of the method: as §1
[4] = target: Macrophage metalloelastase (Homo sapiens, UniProt P39900); assay: Inhibition of human recombinant MMP12 using Mca-Lys-Pro-Leu-Gly-Leu-Dpa-Ala-Arg-NH2 substrate by spectrophotometry; summary of the method: as §1
[5] = species on record: Homo sapiens; assay: Selectivity index, ratio of Ki for inhibition of human recombinant MMP9 for Ki for inhibition of human recombinant MMP12
[6] = target: Collagenase 3 (Homo sapiens, UniProt P45452); assay: Inhibition of human recombinant MMP13 using Mca-Lys-Pro-Leu-Gly-Leu-Dpa-Ala-Arg-NH2 substrate by spectrophotometry; summary of the method: as §1
[7] = target: Matrix metalloproteinase-9 (Homo sapiens, UniProt P14780); assay: Inhibition of human recombinant MMP9 using Mca-Lys-Pro-Leu-Gly-Leu-Dpa-Ala-Arg-NH2 substrate by spectrophotometry; summary of the method: as §1
[8] = species on record: Homo sapiens; assay: Selectivity index, ratio of Ki for inhibition of human recombinant MMP7 for Ki for inhibition of human recombinant MMP12
[9] = species on record: Homo sapiens; assay: Selectivity index, ratio of Ki for inhibition of human recombinant MMP13 for Ki for inhibition of human recombinant MMP12

Chain of Matrix metalloproteinase-9 (P14780 whole entry): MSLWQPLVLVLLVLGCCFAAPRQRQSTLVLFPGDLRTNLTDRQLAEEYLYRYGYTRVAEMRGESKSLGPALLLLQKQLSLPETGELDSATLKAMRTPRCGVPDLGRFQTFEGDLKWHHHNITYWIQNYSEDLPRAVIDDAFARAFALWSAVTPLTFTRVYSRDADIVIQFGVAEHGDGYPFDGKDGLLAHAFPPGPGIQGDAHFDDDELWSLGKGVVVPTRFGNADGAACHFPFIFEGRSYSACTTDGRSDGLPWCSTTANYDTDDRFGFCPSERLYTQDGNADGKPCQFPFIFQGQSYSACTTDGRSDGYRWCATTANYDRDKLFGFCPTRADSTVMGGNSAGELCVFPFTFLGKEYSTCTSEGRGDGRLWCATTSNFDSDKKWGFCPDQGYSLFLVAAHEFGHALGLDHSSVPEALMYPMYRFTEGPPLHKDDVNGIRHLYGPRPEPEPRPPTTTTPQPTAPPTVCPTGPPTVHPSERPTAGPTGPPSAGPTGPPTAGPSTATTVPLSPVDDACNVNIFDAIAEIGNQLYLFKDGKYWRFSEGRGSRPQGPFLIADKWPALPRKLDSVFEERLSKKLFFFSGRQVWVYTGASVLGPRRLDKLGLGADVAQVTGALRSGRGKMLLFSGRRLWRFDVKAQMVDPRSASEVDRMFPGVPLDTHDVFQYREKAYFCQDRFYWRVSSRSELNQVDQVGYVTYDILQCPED
Chain of Macrophage metalloelastase (P39900 whole entry): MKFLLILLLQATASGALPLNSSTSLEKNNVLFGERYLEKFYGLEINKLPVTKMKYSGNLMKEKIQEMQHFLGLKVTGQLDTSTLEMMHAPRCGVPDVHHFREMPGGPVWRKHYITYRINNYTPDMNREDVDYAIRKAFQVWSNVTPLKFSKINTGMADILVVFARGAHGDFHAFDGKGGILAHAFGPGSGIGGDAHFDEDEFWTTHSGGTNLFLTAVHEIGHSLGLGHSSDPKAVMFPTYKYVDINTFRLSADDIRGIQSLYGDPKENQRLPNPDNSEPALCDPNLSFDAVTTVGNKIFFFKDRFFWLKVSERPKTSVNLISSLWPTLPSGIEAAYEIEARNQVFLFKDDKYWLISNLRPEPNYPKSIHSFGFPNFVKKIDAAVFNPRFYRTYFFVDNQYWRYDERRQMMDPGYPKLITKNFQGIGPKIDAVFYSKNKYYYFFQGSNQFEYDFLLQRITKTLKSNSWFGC
Chain of 72 kDa type IV collagenase (P08253 whole entry): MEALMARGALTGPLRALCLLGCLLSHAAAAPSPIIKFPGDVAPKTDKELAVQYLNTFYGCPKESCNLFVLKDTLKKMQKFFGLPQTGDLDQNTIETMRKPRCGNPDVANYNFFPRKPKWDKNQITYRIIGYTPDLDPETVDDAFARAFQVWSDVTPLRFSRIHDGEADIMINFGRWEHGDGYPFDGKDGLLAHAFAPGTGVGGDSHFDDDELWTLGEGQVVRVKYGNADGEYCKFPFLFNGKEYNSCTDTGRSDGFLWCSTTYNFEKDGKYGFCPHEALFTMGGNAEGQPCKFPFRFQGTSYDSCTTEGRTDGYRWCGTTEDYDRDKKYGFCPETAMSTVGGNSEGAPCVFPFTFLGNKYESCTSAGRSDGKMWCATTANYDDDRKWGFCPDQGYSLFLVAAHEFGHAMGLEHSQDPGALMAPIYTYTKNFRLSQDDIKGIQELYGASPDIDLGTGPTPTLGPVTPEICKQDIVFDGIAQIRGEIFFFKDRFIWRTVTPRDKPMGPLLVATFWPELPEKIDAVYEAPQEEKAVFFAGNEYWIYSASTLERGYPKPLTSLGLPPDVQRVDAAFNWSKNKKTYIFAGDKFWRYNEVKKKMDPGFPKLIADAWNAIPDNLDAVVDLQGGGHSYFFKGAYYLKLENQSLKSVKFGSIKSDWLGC
Chain of Macrophage metalloelastase (Mus musculus) (P34960 110-473 limits assumed): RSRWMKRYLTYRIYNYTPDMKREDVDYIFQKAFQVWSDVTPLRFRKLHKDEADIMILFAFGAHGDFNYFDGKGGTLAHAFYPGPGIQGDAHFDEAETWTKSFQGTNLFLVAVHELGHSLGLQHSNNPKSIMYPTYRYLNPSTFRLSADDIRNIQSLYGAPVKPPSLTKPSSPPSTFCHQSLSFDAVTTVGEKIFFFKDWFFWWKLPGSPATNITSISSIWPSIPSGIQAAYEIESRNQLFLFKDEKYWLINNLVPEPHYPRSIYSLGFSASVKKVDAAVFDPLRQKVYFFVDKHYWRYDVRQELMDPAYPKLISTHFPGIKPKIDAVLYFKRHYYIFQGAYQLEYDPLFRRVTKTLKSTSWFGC

Ki [1]	inhibition (qualitative) [2]	Ki [3]	Ki [4]	Ratio Ki [5]	Ki [6]	Ki [7]	Ratio Ki [8]	Ratio Ki [9]	Compound
> 5000 nM	Active	> 5000 nM	8.9 nM	17	> 5000 nM	155 nM	–	–	CC(C)C[C@H](CC(=O)NO)C(=O)N[C@@H](Cc1ccc(OCCNC(=O)c2ccc(NN)nc2)cc1)C(=O)O
14.6 nM	Active	396 nM	1.2 nM	–	89 nM	2110 nM	12	74	CC(C)C[C@H]1C(=O)N[C@H](C(=O)N[C@@H](CCC(=O)O)C(=O)O)Cc2ccc(cc2)OCCC[C@@H]1C(=O)NO
615 nM	Active	222 nM	7.5 nM	–	78 nM	1300 nM	–	–	CC(C)C[C@H](CC(=O)NO)C(=O)N[C@@H](Cc1ccccc1)C(=O)N[C@@H](CCC(=O)O)C(=O)NCCNC(=O)c1ccc(NN)nc1
323 nM	Active	164 nM	11.8 nM	–	81 nM	125 nM	–	–	CC(C)C[C@H](CC(=O)NO)C(=O)N[C@@H](Cc1ccccc1)C(=O)O
–	Active	–	–	–	–	–	–	–	CNC(=O)[C@H](CCCNC(=N)N)NC(=O)[C@@H]1Cc2ccc(cc2)OCCC[C@H](C(=O)NO)[C@@H](CC(C)C)C(=O)N1

Compound	Ki [1]	inhibition (qualitative) [2]	Ki [3]	Ki [4]	Ratio Ki [5]	Ki [6]	Ki [7]	Ratio Ki [8]	Ratio Ki [9]
CC(C)C[C@H]1C(=O)N[C@H](C(=O)O)Cc2ccc(cc2)OCCC[C@@H]1C(=O)NO	39 nM	Active	300 nM	1.1 nM	–	31 nM	1100 nM	–	–
